ChEMBL document CHEMBL4715682, “Potent trifluoromethoxy, trifluoromethylsulfonyl, trifluoromethylthio and pentafluorosulfanyl containing (1,3,4-oxadiazol-2-yl)benzamides against drug-resistant Gram-positive bacteria” (RSC Med Chem, 2020)
Converted amounts (≈) assume the structure as drawn. The source made the active and inactive calls. The calls are words filed in the database; no cut-off is given here.

Tests used:
Pseudomonas aeruginosa = assay: Antibacterial activity against Pseudomonas aeruginosa ATCC 27853 assessed as inhibition of visible bacterial growth at 16 ug/ml incubated for 18 to 20 hrs by CLSI method; type: functional, organism-based; details: dose 16.0 µg/ml, time 18-20 hrs
How it was run: (§1)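 CLSI broth microdilution. Strains grown aerobically overnight on tryptic soy agar at 37 °C, adjusted to 0.5 McFarland and diluted in cation-adjusted Mueller–Hinton broth to about 5×10^5 CFU/mL. Compounds and control drugs serially diluted across the plate. Incubated aerobically at 37 °C for 18-20 h. MIC is the lowest concentration with no visible growth.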

Enterococcus faecalis [1] = assay: Antibacterial activity against vancomycin- resistant Enterococcus faecalis ATCC 51299 assessed as inhibition of visible bacterial growth incubated for 18 to 20 hrs by CLSI method; type: functional; details: time 18-20 hrs; how it was run: as §1
Staphylococcus aureus [2] = assay: Antibacterial activity against methicillin-resistant Staphylococcus aureus NRS387 assessed as inhibition of visible bacterial growth incubated for 18 to 20 hrs by CLSI method; type: functional; details: time 18-20 hrs; how it was run: as §1
Staphylococcus aureus [3] = assay: Antibacterial activity against methicillin-resistant Staphylococcus aureus ATCC 33592 assessed as inhibition of visible bacterial growth incubated for 18 to 20 hrs by CLSI method; type: functional; details: time 18-20 hrs; how it was run: as §1
Staphylococcus aureus [4] = assay: Antibacterial activity against vancomycin-resistant Staphylococcus aureus 10 assessed as inhibition of visible bacterial growth incubated for 18 to 20 hrs by CLSI method; type: functional; details: time 18-20 hrs; how it was run: as §1
Escherichia coli = assay: Antibacterial activity against Escherichia coli ATCC 25404 assessed as inhibition of visible bacterial growth at 16 ug/ml incubated for 18 to 20 hrs by CLSI method; type: functional, organism-based; details: B ATCC 25404, dose 16.0 µg/ml, time 18-20 hrs; how it was run: as §1
Caco-2 = assay: Cytotoxicity against human Caco2 cells assessed as reduction in cell viability at 64 ug/ml incubated for 2 hrs by MTS assay; type: cell-based; details: caco-2, 2 h, dose 64 µg/ml
Staphylococcus aureus [5] = assay: Antibacterial activity against methicillin-resistant Staphylococcus aureus NRS123 assessed as inhibition of visible bacterial growth incubated for 18 to 20 hrs by CLSI method; type: functional; details: time 18-20 hrs; how it was run: as §1
Acinetobacter baumannii = assay: Antibacterial activity against Acinetobacter baumannii ATCC 19606 RW4 assessed as inhibition of visible bacterial growth at 16 ug/ml incubated for 18 to 20 hrs by CLSI method; type: functional, organism-based; details: ATCC 19606 = CIP 70.34 = JCM 6841 RW4, dose 16.0 µg/ml, time 18-20 hrs; how it was run: as §1
[6] = Hemolytic activity in human RBC at 128 ug/ml incubated for 60 mins relative to control; type: ADME, cell-based, Erythrocyte; details: red blood cells (erythrocytes), dose 128 µg/ml, read-out: Activity
How it was run: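 Single-donor human erythrocytes as a 5% v/v suspension in PBS. Compounds serially diluted in PBS, in triplicate, and incubated with RBCs at 37 °C for 60 min. PBS served as the negative control and Triton-X as the positive control. Samples spun at 4,000 rpm for 5 min and supernatant absorbance read at 540 nm. Percent hemolysis = 100×(sample−negative)/(positive−negative).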

Staphylococcus aureus [7] = assay: Antibacterial activity against methicillin-resistant Staphylococcus aureus NRS386 assessed as inhibition of visible bacterial growth incubated for 18 to 20 hrs by CLSI method; type: functional; details: time 18-20 hrs; how it was run: as §1
Staphylococcus aureus [8] = assay: Synergistic antibacterial activity against methicillin-resistant Staphylococcus aureus ATCC 33592 assessed as fractional inhibitory concentration index in presence of methicillin by checkerboard assay; type: functional
Staphylococcus aureus [9] = assay: Antibacterial activity against methicillin-resistant Staphylococcus aureus NRS 119 assessed as inhibition of visible bacterial growth incubated for 18 to 20 hrs by CLSI method; type: functional; details: time 18-20 hrs; how it was run: as §1
Staphylococcus aureus [10] = assay: Synergistic antibacterial activity against methicillin-resistant Staphylococcus aureus ATCC 33592 assessed as fractional inhibitory concentration index in presence of linezolid by checkerboard assay; type: functional
Staphylococcus aureus [11] = assay: Antibacterial activity against methicillin-resistant Staphylococcus aureus NRS484 assessed as inhibition of visible bacterial growth incubated for 18 to 20 hrs by CLSI method; type: functional; details: time 18-20 hrs; how it was run: as §1
Staphylococcus aureus [12] = assay: Synergistic antibacterial activity against methicillin-resistant Staphylococcus aureus ATCC 33592 assessed as fractional inhibitory concentration index in presence of Vancomycin; type: functional
Staphylococcus aureus [13] = assay: Antibacterial activity against methicillin-resistant Staphylococcus aureus NRS382 assessed as inhibition of visible bacterial growth incubated for 18 to 20 hrs by CLSI method; type: functional; details: time 18-20 hrs; how it was run: as §1
Staphylococcus aureus [14] = assay: Antibacterial activity against methicillin-resistant Staphylococcus aureus NRS483 assessed as inhibition of visible bacterial growth incubated for 18 to 20 hrs by CLSI method; type: functional; details: time 18-20 hrs; how it was run: as §1
Staphylococcus aureus [15] = assay: Antibacterial activity against methicillin-sensitive Staphylococcus aureus ATCC 6538 assessed as inhibition of visible bacterial growth incubated for 18 to 20 hrs by CLSI method; type: functional; details: time 18-20 hrs; how it was run: as §1
Staphylococcus aureus [16] = assay: Antibacterial activity against methicillin-resistant Staphylococcus aureus ATCC 33592 assessed as reduction in bacterial count at 3 x MIC incubated upto 24 hrs by time kill analysis; type: functional; details: time hrs <=24
How it was run: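 Time-kill assay. […] Samples taken at 0, 2, 4, 8, 12 and 24 h, serially diluted in PBS and plated on tryptic soy agar. Viable CFU/mL counted after 18-20 h at 37 °C.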

Staphylococcus aureus [17] = assay: Antibacterial activity against methicillin-resistant Staphylococcus aureus NRS385 assessed as inhibition of visible bacterial growth incubated for 18 to 20 hrs by CLSI method; type: functional; details: time 18-20 hrs; how it was run: as §1
Streptococcus pneumoniae [18] = assay: Antibacterial activity against […] Streptococcus pneumoniae ATCC 700677 assessed as inhibition of visible bacterial growth incubated for 18 to 20 hrs by CLSI method; type: functional; details: time 18-20 hrs; how it was run: as §1
Staphylococcus aureus [19] = assay: Antibacterial activity against vancomycin-resistant Staphylococcus aureus 12 assessed as inhibition of visible bacterial growth incubated for 18 to 20 hrs by CLSI method; type: functional; details: time 18-20 hrs; how it was run: as §1
Staphylococcus aureus [20] = assay: Antibacterial activity against methicillin-resistant Staphylococcus aureus NRS383 assessed as inhibition of visible bacterial growth incubated for 18 to 20 hrs by CLSI method; type: functional; details: time 18-20 hrs; how it was run: as §1
[21] = test system: Staphylococcus epidermidis; assay: Antibacterial activity against Staphylococcus epidermidis NRS101 assessed as inhibition of visible bacterial growth incubated for 18 to 20 hrs by CLSI method; type: functional; details: time 18-20 hrs
How it was run: (§2)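 Broth microdilution per CLSI. Strains grown aerobically overnight on TSA at 37 °C, suspended to 0.5 McFarland, diluted in CAMHB to about 5×10^5 CFU/mL. Agents serially diluted across plate; aerobic incubation 37 °C for 18-20 h. MIC = lowest concentration completely preventing visible growth.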

Enterococcus faecalis [22] = assay: Antibacterial activity against vancomycin- resistant Enterococcus faecalis ATCC 700221 assessed as inhibition of visible bacterial growth incubated for 18 to 20 hrs by CLSI method; type: functional; details: time 18-20 hrs; how it was run: as §1
Streptococcus pneumoniae [23] = assay: Antibacterial activity against cephalosporin-resistant Streptococcus pneumoniae ATCC 51916 assessed as inhibition of visible bacterial growth incubated for 18 to 20 hrs by CLSI method; type: functional; details: time 18-20 hrs; how it was run: as §1
Staphylococcus aureus [24] = assay: Synergistic antibacterial activity against methicillin-resistant Staphylococcus aureus ATCC 33592 assessed as fractional inhibitory concentration index in presence of daptomycin by checkerboard assay; type: functional
Listeria monocytogenes = assay: Antibacterial activity against Listeria monocytogenes ATCC 19111 assessed as inhibition of visible bacterial growth incubated for 18 to 20 hrs by CLSI method; type: functional; details: time 18-20 hrs; how it was run: as §2
Staphylococcus aureus [25] = assay: Antibacterial activity against Staphylococcus aureus ATCC 25923 assessed as inhibition of visible bacterial growth incubated for 18 to 20 hrs by CLSI method; type: functional; details: time 18-20 hrs; how it was run: as §1
Staphylococcus aureus [26] = assay: Antibacterial activity against methicillin-sensitive Staphylococcus aureus NRS 107 assessed as inhibition of visible bacterial growth incubated for 18 to 20 hrs by CLSI method; type: functional; details: time 18-20 hrs; how it was run: as §1
Staphylococcus aureus [27] = assay: Bactericidal activity against methicillin-resistant Staphylococcus aureus ATCC 33592 assessed as reduction in bacterial growth incubated for 18 hrs by CLSI method; type: functional
Staphylococcus aureus [28] = assay: Antibacterial activity against methicillin-resistant Staphylococcus aureus NRS384 assessed as inhibition of visible bacterial growth incubated for 18 to 20 hrs by CLSI method; type: functional; details: time 18-20 hrs; how it was run: as §1
J774 = assay: Cytotoxicity against mouse J774 cells assessed as reduction in cell viability at 32 ug/ml incubated for 24 hrs by MTS assay; type: cell-based; details: j774, 24 h, dose 32 µg/ml

In the case of `O=C(Nc1nnc(-c2cccs2)o1)c1ccc(S(F)(F)(F)(F)F)cc1`, the inhibition (Pseudomonas aeruginosa) was “inactive”, the MIC (Enterococcus faecalis [1]) was 2 µg/mL (≈ 5.03 µM) and the MIC (Staphylococcus aureus [2]) was 0.25 µg/mL (≈ 0.629 µM). For the same compound, the MIC (Staphylococcus aureus [3]) was 0.5 µg/mL (≈ 1.26 µM), the MIC (Staphylococcus aureus [4]) was 0.25 µg/mL (≈ 0.629 µM) and the inhibition (Escherichia coli) was “inactive”. For the same compound, the Activity (Caco-2) was “Non-Toxic”, the MIC (Staphylococcus aureus [5]) was 0.25 µg/mL (≈ 0.629 µM) and the inhibition (Acinetobacter baumannii) was “inactive”. The hemolysis at 1 h, 128 ug/ml [6] was 9%, the MIC (Staphylococcus aureus [7]) was 0.125 µg/mL (≈ 0.315 µM) and the “fractional inhibitory concentration index (FICI)” value (Staphylococcus aureus [8]) was 0.5. The MIC (Staphylococcus aureus [9]) was 0.06 µg/mL (≈ 0.151 µM), the “fractional inhibitory concentration index (FICI)” value (Staphylococcus aureus [10]) was 1.5 and the MIC (Staphylococcus aureus [11]) was 0.5 µg/mL (≈ 1.26 µM). The “fractional inhibitory concentration index (FICI)” value (Staphylococcus aureus [12]) was 1, the MIC (Staphylococcus aureus [13]) was 0.5 µg/mL (≈ 1.26 µM) and the MIC (Staphylococcus aureus [14]) was 0.25 µg/mL (≈ 0.629 µM). For the same compound, the MIC (Staphylococcus aureus [15]) was 0.5 µg/mL (≈ 1.26 µM), the Activity (Staphylococcus aureus [16]) was 3.96 log10CFU/ml and the MIC (Staphylococcus aureus [17]) was 0.5 µg/mL (≈ 1.26 µM). The MIC (Streptococcus pneumoniae [18]) was 0.125 µg/mL (≈ 0.315 µM), the MIC (Staphylococcus aureus [19]) was 0.125 µg/mL (≈ 0.315 µM) and the MIC (Staphylococcus aureus [20]) was 1 µg/mL (≈ 2.52 µM). For the same compound, the MIC [21] was 0.06 µg/mL (≈ 0.151 µM), the MIC (Enterococcus faecalis [22]) was 2 µg/mL (≈ 5.03 µM) and the MIC (Streptococcus pneumoniae [23]) was 0.25 µg/mL (≈ 0.629 µM). For the same compound, the “fractional inhibitory concentration index (FICI)” value (Staphylococcus aureus [24]) was 0.75, the MIC (Listeria monocytogenes) was 0.125 µg/mL (≈ 0.315 µM) and the MIC (Staphylococcus aureus [25]) was 0.25 µg/mL (≈ 0.629 µM). The MIC (Staphylococcus aureus [26]) was 0.125 µg/mL (≈ 0.315 µM), the MBC (Staphylococcus aureus [27]) was 1 µg/mL (≈ 2.52 µM) and the MIC (Staphylococcus aureus [28]) was 0.5 µg/mL (≈ 1.26 µM). The Activity (J774) was “Non-Toxic”.
